The chains are these.
B1: NELF-E aptamer (parent)
chain: CCCAACGACUGCCGAGCGAGAUUACGCUUGAGCGCCCCACUGAGGAUGCCCACGGGCGAUUGGGGCACGG

The values that follow come from the RNAGym collection of RNA variant scans (doi:10.1038/nmeth.2970).

The variants in the data set derive from B1. Briefly: HiTS-RAP. As to conditions: with NELF-E (Drosophila). The method in brief:
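Aptamer DNA templates bearing a T7 promoter and a ter site were sequenced on an Illumina GAIIx flowcell. T7 RNA polymerase then transcribed them in situ, and GST-Tus halted transcription over 30 minutes at 37°C. After a 30-minute room-temperature equilibration with NELF-E-mOrange at 0.064 to 1000 nM in HEPES binding buffer, clusters were imaged, using only the first binding curve. Intensities normalised to sequencing intensity were averaged per sequence and fitted with weighted Hill fits to give Kd, retaining only fits whose variance stayed under 1,000,000.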
By Kd is commonly meant the equilibrium constant for the complex coming apart. Regarding CCCAACGAGUGCCGAGCGAGAUUACGCUUGAGCGCCCCACUGAGGAAGCCCACGGGCGAUUGGGGCACGG [C9G U47A], the Kd was 11.9 nM.
In the case of CCCAACGAUUGCCGAGGGAGAUUACGCUUGAGCGCCCCACUGAGGAUGCCCACGGGCGAUUGGGGCACGG [C9U C17G], the Kd worked out at 6.19 nM.
The result for CCCAACGAGUGCCGAGCGAGAGUACGCUUGAGCGCCCCACUGAGGAUGCCCACGGGCGAUUGGGGCACGG [C9G U22G] reads 5.5 nM; that for CCCAACGACAGCCAAGCGAGAUUACGCUUGAGCGCCCCACUGAGGAUGCCCACGGGCGAUUGGGGCACGG [U10A G14A], 7.05 nM.
As for CCCAACGACAGCCUAGCGAGAUUACGCUUGAGCGCCCCACUGAGGAUGCCCACGGGCGAUUGGGGCACGG [U10A G14U], the Kd turned out to be 6.38 nM.
The result for CCCAACGACCGCCGAGCGAGAUUACGCUUGAGCGCCCCACUGAGGAUGCCCACGGGCGAUUGGGGCUCGG [U10C A67U] reads 5.45 nM; that for CCCAACGAUUGCCGAGCGGGAUUACGCUUGAGCGCCCCACUGAGGAUGCCCACGGGCGAUUGGGGCACGG [C9U A19G], 5.01 nM.
Turning to CCCAACGACCGCCGAGCGAGAUUGCGCUUGAGCGCCCCACUGAGGAUGCCCACGGGCGAUUGGGGCACGG [U10C A24G], the Kd amounted to 5.38 nM.
Regarding CCCAACGAUUGGCGAGCGAGAUUACGCUUGAGCGCCCCACUGAGGAUGCCCACGGGCGAUUGGGGCACGG [C9U C12G], the dissociation constant (Kd) stood at 6.92 nM.
The same measure for CCCAACGACAGCCGAGCGAGAUUACACUUGAGCGCCCCACUGAGGAUGCCCACGGGCGAUUGGGGCACGG [U10A G26A]: 5.22 nM; for CCCAACGACCUCCGAGCGAGAUUACGCUUGAGCGCCCCACUGAGGAUGCCCACGGGCGAUUGGGGCACGG [U10C G11U]: 5.91 nM; for CCCAACGACCGCGGAGCGAGAUUACGCUUGAGCGCCCCACUGAGGAUGCCCACGGGCGAUUGGGGCACGG [U10C C13G]: 5.55 nM.
The same measure for CCCAACGAUUGCCGAGCGAGAUUACGCUUGAGCGCCCCACGGAGGAUGCCCACGGGCGAUUGGGGCACGG [C9U U41G]: 5.98 nM; for CCCAACGACCGCCGAGCGAGAGUACGCUUGAGCGCCCCACUGAGGAUGCCCACGGGCGAUUGGGGCACGG [U10C U22G]: 5.75 nM; for CCCAACGACAUCCGAGCGAGAUUACGCUUGAGCGCCCCACUGAGGAUGCCCACGGGCGAUUGGGGCACGG [U10A G11U]: 7.2 nM.
CCCAACGACCGCCGAGCGAGAUUACGCUUGAGCGCCCCACUGAGGAUGCCCACGGGCGAUUGGAGCACGG [U10C G64A]: the dissociation constant (Kd) was 9.5 nM.
The result for CCCAACGAUUGCGGAGCGAGAUUACGCUUGAGCGCCCCACUGAGGAUGCCCACGGGCGAUUGGGGCACGG [C9U C13G] reads 5.59 nM; that for CCCAACGAUUGCUGAGCGAGAUUACGCUUGAGCGCCCCACUGAGGAUGCCCACGGGCGAUUGGGGCACGG [C9U C13U], 5.14 nM; that for CCCAACGACAGCCGAGCGGGAUUACGCUUGAGCGCCCCACUGAGGAUGCCCACGGGCGAUUGGGGCACGG [U10A A19G], 6.65 nM.
The same measure for CCCAACGAUUGCCGAGCGAGAUGACGCUUGAGCGCCCCACUGAGGAUGCCCACGGGCGAUUGGGGCACGG [C9U U23G]: 5.63 nM; for CCCAACGAUUGCCGAGCGAGAUUGCGCUUGAGCGCCCCACUGAGGAUGCCCACGGGCGAUUGGGGCACGG [C9U A24G]: 5.62 nM; for CCCAACGAGUGCCGAGCGAGAUUACGCUUGAGCGCCCCACCGAGGAUGCCCACGGGCGAUUGGGGCACGG [C9G U41C]: 80.7 nM.
The result for CCCAACGAGUGCCGAGCGAGAUUACGCUUGAGCGCCCCACAGAGGAUGCCCACGGGCGAUUGGGGCACGG [C9G U41A] reads 79.4 nM; that for CCCAACGAGUGCCGAGCGAGAUUACGCUUGAGCGCCCCACGGAGGAUGCCCACGGGCGAUUGGGGCACGG [C9G U41G], 6.14 nM.
Regarding CCCAACGACCGCCGAGCGAGAUGACGCUUGAGCGCCCCACUGAGGAUGCCCACGGGCGAUUGGGGCACGG [U10C U23G], the Kd was 5.12 nM.
As for CCCAACGACAGCGGAGCGAGAUUACGCUUGAGCGCCCCACUGAGGAUGCCCACGGGCGAUUGGGGCACGG [U10A C13G], the dissociation constant (Kd) was 5.83 nM.
As for CCCAACGACAGCCGAUCGAGAUUACGCUUGAGCGCCCCACUGAGGAUGCCCACGGGCGAUUGGGGCACGG [U10A G16U], the Kd was found to be 5.86 nM.
On to CCCAACGAUUGCCAAGCGAGAUUACGCUUGAGCGCCCCACUGAGGAUGCCCACGGGCGAUUGGGGCACGG [C9U G14A], for which the Kd worked out at 6.66 nM.
The result for CCCAACGAUUGCCUAGCGAGAUUACGCUUGAGCGCCCCACUGAGGAUGCCCACGGGCGAUUGGGGCACGG [C9U G14U] reads 6.79 nM; that for CCCAACGAUUGCCGAGCGAGAUUACGCUUGAGCGCCCCACUGAGGAUGCCCACGGGCGAUUGGGGCACGG [C9U], 5.19 nM; that for CCCAACGACAGCCGAGCGAGAUUACGCUGGAGCGCCCCACUGAGGAUGCCCACGGGCGAUUGGGGCACGG [U10A U29G], 5.61 nM.
The same measure for CCCAACGACAGCCGAGCGAGAUUACGCUCGAGCGCCCCACUGAGGAUGCCCACGGGCGAUUGGGGCACGG [U10A U29C]: 5.24 nM; for CCCAACGACCGCCGAGCGAGAUUACGCUUGAGCGCCCCACUGAGGAUGCCCACGGGCGAUUGGGGCACGG [U10C]: 4.6 nM.
With CCCAACGACAGCCGAGCGAGAUUACGCUUGAGCGCCCCACUGAGGAUGCCCACGGGCGAUUGGGGCACGG [U10A], the equilibrium dissociation constant (Kd) was 4.9 nM.
The same measure for CCCAACGACAGCCGAGCGAGAUUACGCUUGAGCGCCCCACUGAGGAUGCCCACGGGCGAUAGGGGCACGG [U10A U61A]: 26 nM.
The same measure for CCCAACGACCGCCGAGCGAGAUUACGCUUGAGCGCCCCACUGAGGAUGCCCAUGGGCGAUUGGGGCACGG [U10C C53U]: 3.84 nM; for CCCAACGAUUGCCGAGCGAUAUUACGCUUGAGCGCCCCACUGAGGAUGCCCACGGGCGAUUGGGGCACGG [C9U G20U]: 7.82 nM; for CCCAACGAUUGCCGAUCGAGAUUACGCUUGAGCGCCCCACUGAGGAUGCCCACGGGCGAUUGGGGCACGG [C9U G16U]: 7.34 nM.
The same measure for CCCAACGACCGCCGAGCGGGAUUACGCUUGAGCGCCCCACUGAGGAUGCCCACGGGCGAUUGGGGCACGG [U10C A19G]: 4.87 nM.
